# Laboratory results as given in ChEMBL document CHEMBL4513216, “Probing the Open Global Health Chemical Diversity Library for Multistage-Active Starting Points for Next-Generation Antimalarials” (ACS Infect Dis, 2020).
# Experiment: Toxicity liver stage against HepG2, at 10uM
# Format: cell-based
# Design: test concentration 10 uM, cell line HepG2-A16-CD81EGFP
# Conditions: human, HepG2-A16-CD81EGFP cells; read-out: INHIBITION
# In short: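 Uninfected HepG2-A16-CD81EGFP cells, 3 × 10^3 per well, 1536-well, plated on prespotted compound at 10 μM final, parasite-free screening media added to match infected plates; puromycin 10 μM positive, DMSO 0.5% negative; run in parallel with 48 h PbLuc assay at 37 °C, 5% CO2; viability by CellTiter-Glo luminescence, normalized to controls.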
row,SMILES,cytotoxicity at 10 µM [%]
1,NC(=O)Cn1ccc(O)c(Cc2ccc(Cl)cc2Cl)c1=O,8.85
2,Cc1nc(C)c(CN2CCOC[C@H](Oc3ccccc3)C2)s1,7.53
3,Nc1nc2c(c3c1C(=O)NC3=O)CCCC2,10.2
4,Cc1ccnc(SCC(=O)Nc2csc3nc(=O)c(C)nn23)n1,12.2
5,O=C(CNC(=O)c1cnccn1)Nc1ncc[nH]1,-43.4
6,O=C1CSC(c2ccc(F)c(Cl)c2)c2c(n(C3CCOCC3)[nH]c2=O)N1 (stereo not drawn),3.4
7,CC(=O)Nc1cccc2c1ccn2CC(=O)Nc1n[nH]c(CC(C)C)n1,-0.473
8,Cc1cc(=O)[nH]c(-n2nc(C)c(CCC(=O)NCc3cccs3)c2C)n1,10.3
9,Cc1cc(S(=O)(=O)N2CCC(N3CCC(O)C3)CC2)c(Cl)cc1Cl (stereo not drawn),0.944
10,COc1cc(N2CC[C@@H]3O[C@@H](c4ccncn4)C[C@H]3C2)ncn1,12.6
11,CCN1CC2(CC1=O)CN(C(=O)c1cccs1)CCN(C(=O)N(C)C)C2 (stereo not drawn),2
12,O=C(Nc1cnn(COc2ccc(F)cc2Cl)c1)C1CC1,-10.6
13,Cc1nnc(SCC(=O)NCc2ccc3c(c2)CCC(=O)N3)s1,-5.03
14,CCn1nc(C)c(CNC(=O)c2nnc3ccc(Cl)cc3n2)c1C,8.1
15,CCC(=O)N1CCCC(c2nc(N(C)C)ncc2-c2ccc(F)cc2)C1 (stereo not drawn),28.1
16,Cc1csc(NC(=O)c2cnc(C3CCCN(C)C3)cn2)n1 (stereo not drawn),-21.3
17,O=C(c1cnccn1)N1CCCC(Cc2cccc3ncccc23)C1 (stereo not drawn),12
18,COc1cc(CNc2cnn(C(C)(C)C)c(=O)c2Cl)ccn1,55.9
19,Cc1ccc(-c2nc(CC(=O)NCC3CCOC3)cs2)o1 (stereo not drawn),-43
20,Cc1nc(-c2ccccc2)ccc1C(=O)N1CCN(CCO)CC1,-53.9
21,CC(C)C(NCc1ccc(Cn2cncn2)cc1)c1ccc(F)cn1 (stereo not drawn),-0.593
22,CC(C)N(CC(=O)Nc1ccc(Br)cc1Cl)Cc1cccnc1,17.2

row,SMILES,cytotoxicity at 10 µM [%]
1,Cc1c(Cl)cccc1NC(=O)CN(Cc1cccnc1)C(C)C,4.77
2,Cn1ccc(N2CCCC(NC(=O)c3ccsc3)C2=O)n1 (stereo not drawn),-3
3,CN(CCN1CCN(c2ccccc2)CC1)C(=O)Nc1ccncc1,11.5
4,Cc1cnn(C2CN(CC(O)COc3ccc(C#N)cc3)C2)c1 (stereo not drawn),1.81
5,N#Cc1ccc(NCC(=O)Nc2ncn(Cc3cccnc3)n2)cc1,7.65
6,N#Cc1csc(CN(CC(=O)N2CCCC2)CC2CCCO2)c1 (stereo not drawn),-6.26
7,COc1ccc(CNC(C)c2ccc(Cl)c(Cl)c2)c(OC)c1OC (stereo not drawn),14.2
8,CN(C)CCCNC(=O)c1cnc(Cc2ccc(F)cc2)s1,3.47
9,Cc1noc(C)c1CN1CCC(c2nc3cc(Cl)ccc3o2)CC1,-4.22
10,O=S(=O)(NCCCN1CCCC1)c1cc(F)cc(F)c1,8.84
11,CN(Cc1ccccc1)C(=O)CSc1ccc2c(c1)OCCO2,-9.48
12,CCOCCC1(C(=O)N2CCCC(c3ncc[nH]3)C2)CCCC1 (stereo not drawn),-1.7
13,Cc1ccsc1CN(C)c1nc2c(cnn2C(C)(C)C)c(=O)[nH]1,33.3
14,N#Cc1nccnc1N1CCC(OCCCc2ccccc2)C1 (stereo not drawn),4.31
15,CCCN(CCC)S(=O)(=O)c1cc(NC(C)=O)ccc1C,-148
16,CCOc1ccc(OCC)c(NCc2cc(C)on2)c1,-40.1
17,FC(F)(F)c1cccc(N2CCC(NCc3cccnc3)CC2)c1,-64.5
18,CNC(=O)CNC(=O)Nc1cc(-c2ccccc2)ns1,22
19,Cc1cc(NC(=O)NC2CCN(C(C)C)CC2)c2ncccc2c1,9.67
20,Cn1cc(CCNCC2CNc3ccnn3C2)cn1 (stereo not drawn),3.34
21,Cc1cccc(NCc2ncc(C(C)(C)C)o2)c1,24.3
22,O=C(CCc1ccccc1)N1CCCCC1C1OCCO1 (stereo not drawn),-45.1

row,SMILES,cytotoxicity at 10 µM [%]
1,COc1ncccc1CN1Cc2nccn2CC(CN2CCCC2)C1 (stereo not drawn),-103
2,O=C(CC1CC1)N[C@@H]1CN(C(=O)c2ccoc2)C[C@@H]2CCCO[C@@H]21,-104
3,COCC(=O)N1CCCC2(CCN(c3ccccc3)C2=O)C1 (stereo not drawn),-74.3
4,CC(C)Nc1ncnc2c1CCN(C(=O)c1ccc[nH]1)CC2,-77.6
5,CCC1=N[C@@]2(CC[C@@H]3CN(C(=O)NCc4ccccc4C)C[C@@H]32)C(=O)N1,-71.1
6,O=S(=O)(c1ccccc1)N1CCC2(CCCN2CC2CCCC2)C1 (stereo not drawn),4.4
7,COc1ccc(C)cc1-n1c(COC(C)C)n[nH]c1=O,6.42
8,Cn1ncc(N2CCOC(CCNC(=O)NC(C)(C)C)C2)cc1=O (stereo not drawn),22.6
9,CCc1ccc(CCNc2ncnc3c2CCN(C(=O)C2CC2)C3)cc1,36.9
10,CCOCCC(=O)Nc1cc(C(N)=O)ccc1N1CCCC(C)C1 (stereo not drawn),-43
11,O=C(CCn1cncn1)N1CCCC(CO)(CCCc2ccccc2)C1 (stereo not drawn),4.25
12,c1cc(-c2nc3c(c(NCCn4ccnn4)n2)CCNCC3)ccn1,-56.4
13,O=c1cc(N2CCCC2)cnn1CC(F)F,6.93
14,CC(C)c1cc(N2CCC(C(C)N3CCCC3)CC2)n2nccc2n1 (stereo not drawn),-1.86
15,CN1CCCC1CCn1ccnc1-c1ccc2ccccc2n1 (stereo not drawn),0.0773
16,CC(C)[C@@H]1CN(C(=O)c2ccc3c(c2)CCCO3)C[C@H]1NS(C)(=O)=O,-6.53
17,CCc1cn[nH]c1C1CCN(c2cc(C)c3ccc(OC)cc3n2)CC1,18.7
18,Cc1[nH]c2ccccc2c1CCNc1ncnc2c1CCNCC2,-37.5
19,COc1ccc(F)c(CN2CCCC(O)(CNCC(C)(C)C)C2=O)c1 (stereo not drawn),12.2
20,Cc1nc2c(c(N3CCCC(OCc4ccccn4)C3)n1)CCNCC2 (stereo not drawn),0.383
21,CCCn1ncc(C2CC(=O)NCc3nc4cc(C)ccn4c32)c1C (stereo not drawn),-3.21
22,Cn1ncc(N2CCC(CNC3CC(C)(C)CC(C)(C)C3)C2)cc1=O (stereo not drawn),-10.4

row,SMILES,cytotoxicity at 10 µM [%]
1,CCN1CC2(CCC1=O)CCN(C(=O)C(O)c1cccc(Cl)c1)CC2 (stereo not drawn),0.636
2,CN(CC1(CO)CCCC1)c1nc2c(c(=O)[nH]1)Cc1ccccc1OC2,11.7
3,CCCn1ncc(CN2CCCC(C(=O)c3ccc(Cl)cc3C)C2)c1C (stereo not drawn),-6.35
4,CSc1ncc(CNCC2(N3CCCCC3)Cc3ccccc3C2)cn1,5.07
5,CCN1CCN(C(=O)c2ccc3c(c2)NC(=O)CN3)[C@H]2CS(=O)(=O)C[C@H]21,-52.9
6,CCc1nnc(CN(C)Cc2cccc(C(=O)Nc3nccs3)c2)o1,-2.97
7,CC[C@H](C)[C@@H](CO)NC(C)Cc1ccc(Cl)cc1 (stereo partly drawn),-10.6
8,Cc1cccc(C2CC(=O)Nc3c2c(=O)[nH]n3C(C)C)c1 (stereo not drawn),-3.33
9,CC(=O)Nc1cccc(-c2ccccc2CCN)c1,-5.85
10,CCn1nc(C)c(CCNC(=O)c2cccc(-n3cccn3)c2)c1C,-12.9
11,Cc1nc(NCc2noc(C3CCCO3)n2)c2ccsc2n1 (stereo not drawn),49.9
12,CCCOC(C)Cn1ccc2[nH]c(=O)c(C#N)cc2c1=O (stereo not drawn),7.39
13,CCCc1cc(CNC2CCN(c3cc(C)nc(N)n3)CC2)on1,-6.17
14,CCN(CC)CCCN1CCN(c2nc(C)cnc2C)CC1,-31
15,Nc1cc2c(nn1)CCN(C(=O)CCCC1CCCCC1)C2,-0.0113
16,CCNc1cc2c(nn1)CCN(C(=O)c1cc3cccc(C)c3o1)C2,-8.06
17,CCc1nc(C2CCCN2Cc2noc(Cc3ccccc3)n2)no1 (stereo not drawn),1.29
18,CC(C)(C)n1cc(C(=O)N2CCN(Cc3ccccc3F)CC2)cn1,10.6
19,Cc1nc(C)n(CC2CCCN(c3ncnc4sccc34)C2)n1 (stereo not drawn),36.2
20,Cc1cc(N2CCC(Cc3ccccc3)CC2)nc(-c2ccncc2)n1,-2.68
21,O=C(c1ccoc1)N1CCOC2(COCCN(CC3CC3)C2)C1 (stereo not drawn),7.57
22,Cc1cc(CN2C[C@@H]3CCCO[C@@H]3[C@H](N(C)C(C)C)C2)no1,2.44

row,SMILES,cytotoxicity at 10 µM [%]
1,COc1ccc(CNC(C)c2cccc(Br)c2)c(OC)c1OC (stereo not drawn),9.75
2,CCc1ccc(S(=O)(=O)N2Cc3c(CN(C)C)nn(C)c3C2)cc1,-106
3,O=C1CC(c2ccncc2)C2(CCN(C(=O)c3cccs3)CC2)N1 (stereo not drawn),-71.1
4,CC(C)Nc1nc2c(cc1C(=O)NCC1CC1)CCN(CC1CC1)CC2,46.5
5,CC(C)COCc1cncc2c1CCN(Cc1cnn(C)c1)C2,-7.96
6,O=C(Nc1cccc(CNCc2csc(Br)c2)c1)C1CC1,7.97
7,Cc1cnc(N2C[C@@H]3[C@@H](C2)OCC(=O)N3CCN(C)C)nc1,-4.35
8,COc1cc(N2C[C@H]3CCC[C@@H](CN4CCOCC4)[C@H]3C2)ncn1,-71.5
9,CC(C)N1CCCn2c(nc(CNC(=O)c3nccn3C)cc2=O)C1,2.84
10,O=C(NCc1cccnc1)[C@@H]1CC[C@@H]2[C@@H](CCN2c2ncc(F)cn2)O1,-44.6
11,c1ccc(COC[C@@H]2CCC[C@@]23CNCCO3)nc1,-105
12,Cc1cncc(C(=O)N2CCO[C@H]3[C@H](Oc4ccccn4)CC[C@@H]32)c1,-115
13,Cn1cc(CN2CCOC3(CCCN(c4cccc(F)c4)C3)C2)cn1 (stereo not drawn),-77.1
14,CC(C)NC(=O)N1Cc2nccn2CC(CN2CCCC2)C1 (stereo not drawn),-75.8
15,O=C(NCc1cccnc1)[C@@H]1C[C@H]2[C@H](CCN2c2ncccn2)O1,-66.6
16,O=C(c1cc(C2CC2)on1)N1C[C@@H]2COC[C@]2(COc2cccnc2)C1,-89.7
17,Cn1nccc1-c1nc2c(cc1C(=O)O)CCN(C(=O)C1CC1)CC2,-143
18,Fc1cnc(N2CCOC3(CCN(Cc4ccsc4)CC3)C2)nc1,2.6
19,CCNCCc1nc2cc(F)ccc2[nH]1,5.18
20,COC1[C@@H]2CC[C@H]1CN(c1nc(C)nc3sccc13)C2 (stereo partly drawn),34
